According to article PMC3149845 (The Journal of neuroscience : the official journal of the …, 2011):
pEC50: −log10 of the molar value. Peptide text beside a SMILES is read from it.

Assays:
hTas1R2/hTas1R3 = target: T1, hTas1R2/hTas1R3 (Homo sapiens, UniProt Q8TE23); experiment: Ca2+ mobilization, wild type human sweet taste receptor; format: cell-based; conditions: for response in dose-response experiment: HEK293E cells with Gα16-gust44; for Bottom (B) of sigmoid dose-response fit / Top (T) of sigmoid dose-response fit: ΔF/F normalized to maximum response of hTas1R2/hTas1R3 to neotame
T1 sequence (Q8TE23 20-839): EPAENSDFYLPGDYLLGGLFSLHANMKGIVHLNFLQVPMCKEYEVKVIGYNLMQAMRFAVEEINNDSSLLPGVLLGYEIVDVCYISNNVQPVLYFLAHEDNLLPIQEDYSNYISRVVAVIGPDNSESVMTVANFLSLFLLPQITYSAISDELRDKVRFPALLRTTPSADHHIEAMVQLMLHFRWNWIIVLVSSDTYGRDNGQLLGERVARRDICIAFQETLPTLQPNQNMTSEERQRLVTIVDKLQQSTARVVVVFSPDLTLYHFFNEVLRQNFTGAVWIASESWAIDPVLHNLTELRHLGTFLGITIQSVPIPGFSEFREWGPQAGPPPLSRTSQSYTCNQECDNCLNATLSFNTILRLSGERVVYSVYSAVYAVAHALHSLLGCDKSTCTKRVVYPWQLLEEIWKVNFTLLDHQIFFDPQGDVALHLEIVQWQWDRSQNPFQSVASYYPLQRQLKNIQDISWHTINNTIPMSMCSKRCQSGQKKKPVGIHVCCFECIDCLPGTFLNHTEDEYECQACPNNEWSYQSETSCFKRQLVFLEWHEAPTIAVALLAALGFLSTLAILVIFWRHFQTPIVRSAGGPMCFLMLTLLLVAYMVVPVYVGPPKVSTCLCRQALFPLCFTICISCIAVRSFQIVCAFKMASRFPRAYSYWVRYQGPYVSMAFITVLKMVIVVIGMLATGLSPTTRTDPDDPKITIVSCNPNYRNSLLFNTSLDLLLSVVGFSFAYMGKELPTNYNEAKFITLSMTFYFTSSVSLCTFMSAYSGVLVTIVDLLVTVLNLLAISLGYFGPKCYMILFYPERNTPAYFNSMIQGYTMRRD
T1 sequence (Q7RTX0 21-852 partner): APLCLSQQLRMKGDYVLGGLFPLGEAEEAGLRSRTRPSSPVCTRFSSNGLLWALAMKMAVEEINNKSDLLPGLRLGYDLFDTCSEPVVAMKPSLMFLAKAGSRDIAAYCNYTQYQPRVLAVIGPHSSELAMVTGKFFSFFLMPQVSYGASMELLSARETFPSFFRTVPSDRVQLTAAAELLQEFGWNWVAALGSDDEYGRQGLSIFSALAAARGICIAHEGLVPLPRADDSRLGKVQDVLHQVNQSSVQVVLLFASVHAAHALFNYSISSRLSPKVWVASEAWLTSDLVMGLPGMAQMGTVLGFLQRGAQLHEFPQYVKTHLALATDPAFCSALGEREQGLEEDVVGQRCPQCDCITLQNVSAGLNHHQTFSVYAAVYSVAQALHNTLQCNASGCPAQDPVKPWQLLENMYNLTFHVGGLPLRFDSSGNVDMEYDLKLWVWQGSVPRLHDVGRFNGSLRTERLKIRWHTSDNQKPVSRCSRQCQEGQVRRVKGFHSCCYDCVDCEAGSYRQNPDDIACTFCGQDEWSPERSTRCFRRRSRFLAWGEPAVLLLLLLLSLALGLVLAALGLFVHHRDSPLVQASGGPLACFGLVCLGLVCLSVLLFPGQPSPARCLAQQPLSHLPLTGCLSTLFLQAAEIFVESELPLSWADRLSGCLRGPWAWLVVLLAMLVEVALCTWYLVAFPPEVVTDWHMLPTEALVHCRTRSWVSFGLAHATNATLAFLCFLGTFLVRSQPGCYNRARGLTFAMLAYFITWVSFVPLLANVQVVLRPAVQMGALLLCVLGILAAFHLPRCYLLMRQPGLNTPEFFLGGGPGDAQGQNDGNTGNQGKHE
Summary of the method: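 HEK293E cells (Opti-MEM, 5% FBS, 37°C) were seeded at 50,000/well and cotransfected with Tas1R plasmids and Gα16-gust44 (0.06 μg each per well). Medium changed at 20 h; assayed 24 h later after 1 h loading with 3 μm Fluo-4 AM in HBSS/20 mm HEPES. Fluorescence (ex 488/em 525 nm) read 2 s apart; tastant added at 30 s, 150 s further. Peak ΔF/F sigmoid-fitted; three independent experiments.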

smTas1R2:S67I+smTas1R3 = smTas1R2:S67I+smTas1R3 (Saimiri sciureus, UniProt A3QP08, S67I); experiment: Ca2+ mobilization, mutated squirrel monkey receptor; format: cell-based, squirrel monkey (Saimiri sciureus); conditions: aspartame 10mM, neotame 1mM, sucralose 2 mM; compared with smTas1R2/smTas1R3
[1] = test system: All the human and squirrel monkey mutants; experiment: Ca2+ mobilization, control response of all mutants; format: cell-based; conditions: sucralose 2 mM
Summary of the method: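 HEK293E cells grown at 37°C in Opti-MEM with 5% FBS and seeded at 50,000/well. Cells co-lipofected with Tas1R plasmids and Gα16-gust44 (0.06 μg each per well); medium changed at 20 h, assayed 24 h later. Cells loaded 1 h with Fluo-4 AM in HEPES-buffered HBSS. Tastant added at 30 s; fluorescence (ex 488/em 525 nm) read every 2 s for 150 s more. ΔF/F normalised to human receptor maximal sucralose response; mean ± SEM, three independent experiments.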

smTas1R2:S67I+smTas1R3, sequence (A3QP08 20-834 S67I): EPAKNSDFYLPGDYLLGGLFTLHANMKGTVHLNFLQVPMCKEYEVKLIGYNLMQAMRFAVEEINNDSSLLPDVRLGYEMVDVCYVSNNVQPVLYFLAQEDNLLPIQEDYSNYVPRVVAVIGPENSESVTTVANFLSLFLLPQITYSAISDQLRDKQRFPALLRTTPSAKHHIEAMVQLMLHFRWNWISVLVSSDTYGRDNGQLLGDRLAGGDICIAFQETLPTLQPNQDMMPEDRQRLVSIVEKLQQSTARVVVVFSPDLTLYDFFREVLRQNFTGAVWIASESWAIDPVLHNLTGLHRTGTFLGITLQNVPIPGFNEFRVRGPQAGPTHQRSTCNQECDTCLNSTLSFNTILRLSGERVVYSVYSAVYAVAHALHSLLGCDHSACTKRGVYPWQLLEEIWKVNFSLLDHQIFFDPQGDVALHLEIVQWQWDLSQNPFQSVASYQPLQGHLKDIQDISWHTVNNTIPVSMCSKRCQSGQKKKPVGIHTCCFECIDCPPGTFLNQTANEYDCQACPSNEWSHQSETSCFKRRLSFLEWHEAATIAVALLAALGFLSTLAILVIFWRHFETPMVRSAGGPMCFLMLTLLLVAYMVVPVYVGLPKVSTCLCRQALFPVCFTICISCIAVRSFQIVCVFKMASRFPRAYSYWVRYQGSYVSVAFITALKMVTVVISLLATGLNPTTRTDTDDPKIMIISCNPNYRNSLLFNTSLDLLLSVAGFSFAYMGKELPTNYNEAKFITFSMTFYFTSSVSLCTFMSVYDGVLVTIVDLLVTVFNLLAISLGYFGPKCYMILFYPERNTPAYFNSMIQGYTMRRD

SMILES	pEC50 (hTas1R2/hTas1R3)	response in dose-response experiment (hTas1R2/hTas1R3)	Bottom (B) of sigmoid dose-response fit (hTas1R2/hTas1R3)	Top (T) of sigmoid dose-response fit (hTas1R2/hTas1R3)	calcium response to sweetener (smTas1R2:S67I+smTas1R3)	calcium response to the control sweetener [1]
COC(=O)[C@H](Cc1ccccc1)NC(=O)[C@@H](N)CC(=O)O [aspartame, L-α-aspartly-L-phenylalanine methyl ester] (H-Asp-Phe-OMe)	2.30	good response	7.074	73.32	not able to recover	
OC[C@H]1O[C@H](O[C@]2(CCl)O[C@H](CCl)[C@@H](O)[C@@H]2O)[C@H](O)[C@@H](O)[C@H]1Cl [sucralose]						significant level of response
COC(=O)[C@H](Cc1ccccc1)NC(=O)[C@H](CC(=O)O)NCCC(C)(C)C [neotame]		good response	−165.1	92.82	not able to recover	
